Screens (PubChem BioAssay)
CHT allo act = allosteric activators of human choline transporter CHT. 310,000 tested, 0.49% active. CHT-expressing cells, membrane potential dye, choline EC20; stronger effect = higher value; LV-AA mutant CHT in HEK293 cells. B-score at 10 µM;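 active = initial fluorescence not abnormally high and integrated response B-score, plate-corrected, over 3 SD above library mean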
Target sequence (Q9GZV3 whole entry, looked up): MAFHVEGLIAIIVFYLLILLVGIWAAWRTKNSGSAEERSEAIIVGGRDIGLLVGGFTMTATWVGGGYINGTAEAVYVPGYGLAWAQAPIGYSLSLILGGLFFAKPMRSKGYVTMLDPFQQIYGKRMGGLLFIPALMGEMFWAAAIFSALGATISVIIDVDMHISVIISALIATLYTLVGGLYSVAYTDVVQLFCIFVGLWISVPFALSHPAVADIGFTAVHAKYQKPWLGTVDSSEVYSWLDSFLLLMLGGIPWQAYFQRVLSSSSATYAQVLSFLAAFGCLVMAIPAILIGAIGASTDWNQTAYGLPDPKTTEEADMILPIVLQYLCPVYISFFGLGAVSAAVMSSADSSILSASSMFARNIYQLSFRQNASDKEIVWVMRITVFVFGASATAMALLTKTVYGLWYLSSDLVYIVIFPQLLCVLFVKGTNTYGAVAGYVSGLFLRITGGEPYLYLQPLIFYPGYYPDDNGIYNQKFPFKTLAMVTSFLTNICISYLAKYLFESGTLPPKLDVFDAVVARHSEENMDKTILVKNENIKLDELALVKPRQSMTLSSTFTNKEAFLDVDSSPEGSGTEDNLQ
Lipid droplet = hepatic lipid droplet formation modulation. AML12 mouse hepatocytes, oleate lipid droplets, BODIPY imaging. 240,000 tested, 0.4% active. AID 1656. inhibition, % at 6.5 µM;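 active = lipid droplet intensity inhibited by at least 50%, with more than 500 cells counted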
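Assay system: AML12 mouse liver cells | Compound: 6.5 µM single-point dosing | Schedule: Overnight exposure | Technique: Fluorescence imaging, 20x objective, two fields per well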
PHOSPHO1 inh = PHOSPHO1 (human) inhibition; recombinant PHOSPHO1, absorbance phosphatase assay; inhibition, % at 13.3 µM; 290,000 tested, 1.1% active; AID 1565; in the data active = inhibition above about 60%
CHT block = human CHT choline transport inhibition; B-score at 10 µM; CHT-expressing cells, membrane potential dye, choline response; stronger effect = lower value; 310,000 tested, 0.86% active; AID 488975; Q9GZV3;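 active = B-score over 3 SD under the library average, and starting fluorescence ratio not unusually high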;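 also: choline stimulus applied at its EC90 after an EC20 pre-addition; B-score computed on integrated fluorescence ratio after choline addition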
HSF1 activator = increases HSF-1 driven luciferase reporter signal | NIH3T3-HGL HSF-1 luciferase reporter, MG132, 8 h; 100% = twice DMSO control signal | activation, % at 9 µM | 300,000 tested, 1.7% active | AID 504408;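 active = mean replicate activation of at least 50% with a set share of replicates each reaching 50%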;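 also: 0% = median of the neutral control wells and 100% = twice that signal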
HSF1 inh = HSF1 inhibition | AID 2098 | activity change, negative = inhibition, % at 7.5 µM (by protocol) | 300,000 tested, 0.77% active | NIH3T3-HGL HSE-luciferase, MG132-induced, luminescence 8 h; stronger effect = lower value;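 active = more than half of replicate wells show activity change below -50%, luminescence cut by over half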;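 also: luciferase reports HSF-1 transcriptional activity via heat shock element; 0% = median of DMSO wells and -100% = zero luminescence signal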
Active calls of the source: *; i = inactive; u = inconclusive; x = no result shown. Most compounds without a hit are left out; they make up all but 4.9% or so of the library.

SMILES	CHT allo act	Lipid droplet	PHOSPHO1 inh	CHT block	HSF1 activator	HSF1 inh
Cc1cccc(NC(=S)N2CCN(C(=O)c3ccco3)CC2)c1C	i	-8	35	i	61*	20
O=C(Nc1ccc2c(c1)CCCN2C(=O)c1cccs1)c1cccc(F)c1	i	5	26	i	60*	35
COc1ccccc1C1=NOC(COc2ccc3c(C)cc(=O)oc3c2)C1 (configuration not stated)	i	u	29	-8.5*	-23	-21
CCOc1ccc(NCc2nnc(SCC(=O)Nc3cc(C)on3)n2-c2ccc(OC)cc2)cc1	i	x	21	i	-83	-80*
COc1ccc(CC(=O)Nc2ccc(-c3cn4ccccc4n3)cc2)cc1	i	1	3	i	184*	126
COc1ccc(C(=O)N2CC=C(c3ccccc3)CC2)cc1S(=O)(=O)N1CCOCC1	i	x	5	i	3	8
CN1C(C(=O)NCCc2cccs2)CC2Cn3c(nc4cc(Cl)c(Cl)cc43)C21 (configuration not stated)	i	3	6	i	4	2
COc1ccc(C(=O)COC(=O)CCN2C(=O)[C@@H]3[C@H](C2=O)[C@@H]2C[C@H]3C(Br)C2Br)cc1 (some centres not stated)	i	-2	-1	i	-5	-3
Cc1ccsc1C(=O)Nc1ccc2c(c1)OCCO2	i	11	18	i	51*	12
O=C(Cn1sc2ccccc2c1=O)NC12CC3CC(CC(C3)C1)C2	i	-16	84*	i	2	-6
Cc1cc(/C=C2\SC(=S)N(C)C2=O)c(C)n1-c1ccccc1O	i	x	x	i	-47	-38
Cc1ccc(O)c(NC(=O)c2cc([N+](=O)[O-])ccc2Cl)c1	i	0	8	i	1	-7
O=c1[nH]c(=S)[nH]c2sc3c(c12)CCCCCC3	i	-15	-73	i	12	6
Cc1ccc(-c2cc(C(F)(F)F)c(C#N)c(SCC(=O)O)n2)cc1	i	3	-19	i	58*	35
CC(C)CCN1CCN(Cc2nc(-c3ccc(F)cc3)cs2)CC1CCO (configuration not stated)	i	-2	31	i	5	-2
CC1CCN(C(=O)CSc2nc(N)cc(N)n2)CC1	i	x	24	i	x	x
Cc1ccc(OCc2cc(C(=O)N3CCN(C)C[C@@H]3c3ccccc3)no2)cc1C	i	-6	18	i	56*	27
O=C(NNc1cccc(Cl)n1)Nc1ccc(Cl)cc1	i	x	12	i	77*	33
CC(C)OC(=O)NCCOC(=O)Nc1ccccc1Cl	i	-2	-8	i	-12	-5
CCOc1ccc2nc(NC(=O)Nc3ccccc3)sc2c1	i	5	-4	i	74*	29
CC(=O)C1=C(O)C(=O)N(Cc2ccccc2)C1c1ccc(N(C)C)cc1 (configuration not stated)	i	4	25	i	-1	-1
COc1cc(/C=N/N=C(N)N)ccc1OCc1ccccc1Cl	i	16	-87	i	55*	17
Cc1ccc(C(=O)Oc2ccc(/C=N/NC(N)=O)cc2)cc1	i	3	28	i	39	27
Cc1ccccc1-c1nc2c3ccccc3nc(=S)n2[nH]1	i	2	11	i	9	-3
NCCCC[C@H]1CN=C(N)N1CCc1cccc2ccccc12	i	x	x	i	-11	0
SMILES	CHT allo act	Lipid droplet	PHOSPHO1 inh	CHT block	HSF1 activator	HSF1 inh
S=C(NCCc1ccccc1)NN=C1CCCCCC1	i	-4	42	i	67*	46
CCCCn1cc(S(=O)(=O)c2ccccc2)c(=O)c2cc(C)ccc21	i	-6	44	i	-80	-74*
CC(C)N1CCc2c(sc(NC(=O)c3ccc(S(=O)(=O)N(C)CC4CCCO4)cc3)c2C(N)=O)C1 (configuration not stated)	i	5	23	i	-7	-8
C=CCOC(=O)C1=C[C@H](c2cn(C(C)=O)c3ccccc23)C[C@H](OCCCCO)O1	i	-2	40	i	-7	-3
CN1CCN(c2ccc(-c3cccc(NC(=O)COc4ccc(Cl)cc4Cl)c3)nn2)CC1	i	x	x	i	-60	-54*
Fc1ccc(-n2c(-c3ccc4ccccc4n3)n[nH]c2=S)cc1	i	4	60*	i	-1	0
COc1cccc(C(=O)Nc2cccc(-c3ccc(N4CCOCC4)nn3)c2)c1	i	x	x	i	16	10
C=CCOc1ccc(-c2nc3c(c(=O)[nH]c(=O)n3CCCC)n2C)cc1Br	i	1	19	i	25	25
Cc1cc(=O)oc2cc(OCC#N)ccc12	i	4	34	i	-66	-56*
COc1ccc(-c2[nH]ncc2CN2CCN(C3CCCCC3)C(=O)C2)cc1F	i	0	57	i	56*	21
C#CCNC(=O)C1=C[C@@H](c2coc3ccccc3c2=O)C[C@@H](OCCCCO)O1	i	8	48	i	0	0
CCOC(=O)C1(Cc2ccc(OC)cc2)CCN(C(=O)c2cc3ccccc3[nH]2)CC1	i	-5	-20	i	77*	56
O=C(CSc1nc(Nc2ccccc2)nc(N2CCOCC2)n1)Nc1ccc2c(c1)OCCO2	i	31	-7	i	8	0
CCC(=O)NC(=S)Nc1ccc(S(=O)(=O)N2CCN(C)CC2)cc1	i	x	2	i	79*	25
COC(=O)c1ccc(OCC(=O)c2cccc(OC)c2)cc1	i	-1	21	i	8	6
Nc1ccc(Sc2cnn(-c3ccccc3)c(=O)c2Cl)cc1	i	x	26	i	57*	21
CC(C)C(c1nnnn1C1CCCC1)N(C)C1CCCCC1 (configuration not stated)	i	-13	10	i	2	-4
O=C(O)c1ccc(N/N=C/C2=C(N3CCOCC3)C(=C\c3ccccc3)/CC2)cc1	i	2	20	i	-71	-60*
C=CCNC(=S)N/N=C/c1ccc(C(C)(C)C)cc1	x	11	-13	x	4	-1
N#Cc1c(NCCCO)nc(-c2ccccc2)c2c1CCCC2	i	x	17	i	41	1
O=C(NCc1ccccc1Cl)C1CCN(S(=O)(=O)N2CCCC2)CC1	i	-4	12	i	-75	-69*
Cc1ccc(-c2nnc(N3CCCCC3)c3ccccc23)cc1	i	16	20	i	-6	-4
O=C1CCc2ccccc2N1	i	1	23	i	-13	1
CC(/C=N\NC(=O)c1cc(C)oc1C)=C\c1ccccc1	i	0	-12	i	-55	-52*
O=C(N=c1ccn(-c2nc3ccccc3nc2NS(=O)(=O)c2ccccc2)cc1)c1cccs1	i	-18	-10	i	24	-4
COc1ccc(S(=O)(=O)N2CCC(O)(c3ccc(Cl)cc3)CC2)cc1OC	i	10	64*	i	x	x
